Out of some 310,000 compounds screened, about 2,800 (0.9%) were called active.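 Rule for the calls: active = B-score of the integrated calcium signal more than 4 SD below the library mean, with starting fluorescence not abnormally high; inactive = the rest.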 This excerpt belongs to a sample that is enriched for actives.

A short description of the test: RGS4 potentiators or activators, primary screen, cell-based, HEK293 M3R inducible RGS4, calcium flux (AID 463111).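 For B-score: negative B-score means reduced calcium response which marks RGS4 activation or potentiation.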 Conditions: HEK293 M3R/inducible RGS4, carbachol calcium flux Fluo4, at 10 µM; active compounds read low. In outline: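 Material: Inducible-RGS4 HEK293 cells carrying M3 receptor; also added: carbachol at ECmax as muscarinic agonist stimulus; incubation: compound preincubation 20 min at room temperature before agonist; signal: Fluo4-AM (2 µM) calcium-flux fluorescence, kinetic read; measure: integrated calcium ratio converted to B score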
In general terms: Calcium flux is commonly read through the fluorescence of an indicator in the cells.
Take `CN(C)CCOC1c2ccccc2-c2ccccc21`: the B-score entry was “inactive”. As to `CC(C)(c1ccccc1)c1ccc(OCCN2CCCC2)cc1`, the B-score entry was “inactive”.

With `COc1ccc(C2=NN(C(=O)CSc3nc(=O)n4ccc(C)cc4n3)C(c3ccc(C)cc3)C2)cc1` (centres undefined), the B-score result is “inactive”.

On to `O=C(CSCc1ccc(Br)cc1)Nc1ccc(S(=O)(=O)N2CCCCCC2)cc1`, for which the B-score result is “inactive”. The result for `COc1ccccc1NC(=O)COC(=O)c1ccccc1SCC(=O)N1CCCC1` reads “inactive”; that for `O=C(N/N=C/c1ccsc1)c1cc(O)cc(O)c1`, “inactive”. As to `Cc1ccc(-c2nn(-c3ccccc3)cc2C(=O)NCCCN2CCCC2=O)cc1`, the B-score result is “inactive”.

Consider `CC(NC(=O)c1ccccc1SCC(=O)N1CCCC1)c1ccccc1` (centres undefined), for which the B-score entry was “inactive”. As for `CSCCC(NS(=O)(=O)c1ccc(C)cc1)C(=O)NCCc1c[nH]c2ccccc12` (centres undefined), the B-score result is “inactive”. In the case of `CN(C)c1ccc2c(=O)[nH][nH]c(=O)c2c1`, the B-score result is “inactive”.

As for `COc1ccccc1Oc1ccc(S(=O)(=O)Nc2cccnc2)cc1`, the B-score entry is “inactive”. The result for `CC1Cc2ccccc2N1CC(=O)Nc1ccc2c(c1)OC(F)(F)O2` (centres undefined) reads “inactive”; that for `COc1cccc(/C=N/Nc2cc(C)nc(-c3ccccc3O)n2)c1O`, -11.4 (active). Regarding `CC(C)C(c1nnnn1C1CCCCC1)N1CCN(C(=O)c2ccco2)CC1` (centres undefined), the B-score entry was “inactive”. The result for `Cn1nc(C(F)(F)F)c(C(=O)Nc2cccc(C(F)(F)F)c2)c1SCc1ccc(Cl)cc1` reads -10.4 (active).

With `O=C(Nc1cccc(Cl)c1)c1cc([N+](=O)[O-])ccc1N1CCN(CCO)CC1`, the B-score entry is “inactive”. For the compound `c1ccc2c(c1)CSc1sccc1C2=C1CCNCC1`, the B-score was -7.49 (active).

As to `Cn1c(=O)c2c(SCC(=O)NCC3CCCO3)nc(CC(C)(C)C)nc2n(C)c1=O` (centres undefined), the B-score entry was “inactive”. Consider `CCCCCCCCCCCCN1C(=O)CSC1c1cccnc1` (centres undefined), for which the B-score is -10 (active). In the case of `CCC(C)Sc1nc2c(c(=O)[nH]c(=O)n2C)n1CC(O)COc1cccc2ccccc12` (centres undefined) it was “inactive”; in that of `Cn1nc(C(F)(F)F)c2cc(NC(=O)OCC(C)(C)C)sc21`, “inactive”. For `OC(CN=c1sc2ccccc2n1CC(O)COc1ccccc1)COc1ccccc1` (centres undefined), the B-score was -10.8 (active).

In the case of `CC(=O)NCC(=O)N1CCC(n2nccc2NC(=O)CCCc2ccccc2)CC1`, the B-score entry is “inactive”.

For `Clc1ccc(-c2ncc3ccccn23)c(Cl)c1`, the B-score entry was “inactive”. Take `COC(=O)c1ccc(C2C3=C(Nc4nnnn42)c2ccccc2OC3)cc1` (centres undefined): the B-score entry is “inactive”. For the compound `CCOC(=O)N1CCN(C(=O)c2nn(-c3ccc(C)cc3)c(=O)c3c2c2ccccc2n3C)CC1`, the B-score result was “inactive”. For `O=C(CN1CCCCCC1)Nc1ccc(S(=O)(=O)N2CCCCC2)cc1`, the B-score is -8.13 (active). The result for `N=c1c2c3c(sc2ncn1N)CCCCC3` reads “inactive”; that for `COc1ccc(NC(=O)CN(C)C(=O)c2cc(-c3ccc(C)o3)nc3ccccc23)cc1`, “inactive”. With `CCOC(=O)C1=C(NC(=S)NC(=O)c2ccccc2)c2ccccc2CC1(C)C`, the B-score is -9.14 (active). The result for `O=S(=O)(c1ccc(Br)cc1)N1CCC(c2nc3ccccc3[nH]2)CC1` reads “inactive”; that for `Cc1cc2oc3ccc(NCCC4CCCN4C)cc3c(=O)c2cc1C` (centres undefined), -9.61 (active). The result for `CCOc1ccc(NC(=O)C(C)N2C(=O)c3ccccc3C2=O)cc1` (centres undefined) reads “inactive”; that for `CC(C)(C)n1ncc2c(=O)n(Cc3ccc(Cl)cc3)cnc21`, “inactive”; that for `CC(CC(=O)Nc1ccc(F)cc1F)S(=O)(=O)c1ccc2c(c1)NC(=O)CO2` (centres undefined), “inactive”. The result for `COc1ccccc1NC(=O)CCCc1c[nH]c2ccccc12` reads “inactive”. As to `O=C(NCc1ccc(F)cc1)C1CCN(C(=O)Nc2ccc(F)cc2)CC1`, the B-score entry is “inactive”.

With `COCCCn1c(CCC(=O)O)ccc1-c1ccc(F)cc1`, the B-score entry is “inactive”. In the case of `O=C(Nc1ccc2c(c1)OCO2)C1CC(c2c(F)cccc2Cl)=NO1` (centres undefined) it was “inactive”.

Take `CCOc1ccc(N(C)Cc2cc(=O)oc3ccc(OC)cc23)cc1`: the B-score result was “inactive”. As to `CCCN1CCN(C(=O)CCCNC(=O)c2ccc(Cl)cc2)CC1`, the B-score result is “inactive”.

Take `Cc1cccc(-c2nc(Nc3ccc(O)cc3)c3ccccc3n2)c1`: the B-score is -8.56 (active). In the case of `COc1ccccc1-c1cc(C(=O)N2CCCCC2)no1`, the B-score entry is “inactive”. In the case of `Cc1cc(C)cc(OCC(=O)O/N=C(\N)Cc2ccc([N+](=O)[O-])cc2)c1` it was -7.82 (active); in that of `COCCCNS(=O)(=O)c1cccc(S(=O)(=O)c2cccc(S(=O)(=O)NCCCOC)c2)c1`, “inactive”.

With `O=C(c1ccccc1Oc1ccccc1)N1CCN(c2ccc(F)cc2)CC1`, the B-score entry was “inactive”. In the case of `CSc1nc(-c2ccco2)nn1C(=O)c1ccccc1Cl`, the B-score entry was “inactive”. Turning to `Cc1cc(C)c2nc3nc(C)cc(C)c3c(N)c2c1`, the B-score was -7.22 (active).

As to `FC(F)(F)c1cccc(NC(=S)Nc2cccc(Cl)c2)c1`, the B-score result is “inactive”. `CCn1ncc(CNC(=O)C2(C)CC2(Br)Br)c1C` (centres undefined): the B-score entry is “inactive”. Turning to `Cc1ccc(C)c(N2CCN(C(=O)CCc3nc4ccccc4[nH]3)CC2)c1`, the B-score entry is “inactive”.

On to `CNC(=O)COc1ccc(S(=O)(=O)Nc2ccccc2)cc1`, for which the B-score result is “inactive”. Take `CCS(=O)(=O)Nc1ccc(C2=NN(C(C)=O)C(c3cccs3)C2)cc1` (centres undefined): the B-score result is “inactive”.

On to `O=C(O)c1cccc2c1C(=O)N(C1CCCC1)C2`, for which the B-score result is “inactive”.

Turning to `O=C(CCCOc1ccc(Cl)cc1Cl)NNC(=O)C1CCC1`, the B-score entry is “inactive”. For `COc1ccc(/C=C2/SC(=O)N(CCCCCC(=O)Nc3ccccc3C(=O)O)C2=S)cc1`, the B-score result is “inactive”. Turning to `COc1ccc(-c2cc(C(=O)N(C)CC(=O)Nc3ccccc3Cl)c3ccccc3n2)cc1OC`, the B-score result is “inactive”. With `Cc1cc(C)n(Cc2cnc(N3CCOCC3)s2)n1`, the B-score result is “inactive”.

For the compound `CCCCN1C(=O)/C(=C2/Sc3ccc(Cl)cc3N2CC)SC1=S`, the B-score entry was “inactive”.

For `O=C(NC1(C(F)(F)F)NC(=O)N(Cc2cccnc2)C1=O)c1ccccc1Cl` (centres undefined), the B-score entry is “inactive”. `COc1cc(NS(=O)(=O)c2ccc(NC(=O)CN3C(=O)c4ccccc4C3=O)cc2)ncn1`: the B-score result was “inactive”. For `Fc1ccc(Cn2nnnc2C(c2cccs2)N2CCCCCC2)cc1` (centres undefined), the B-score entry is “inactive”. The result for `Cc1cc(C(=O)NC2CCCc3c2cnn3-c2cccc(C)c2C)c(C)o1` (centres undefined) reads “inactive”; that for `COC(=O)c1ccccc1NC(=O)Cn1nc(C(F)(F)F)c2c1CCC2`, “inactive”; that for `COc1ccc(C(=O)Nc2ccc(C(=O)NCC3CCCO3)cc2)c(OC)c1OC` (centres undefined), “inactive”. In the case of `CCCOc1ccc(C(=O)C(CCC(CNCC)C(=O)c2ccc(OCCC)cc2)CNCC)cc1` (centres undefined) it was -8.07 (active); in that of `CC(CC(=O)N1CCN(S(=O)(=O)c2ccccc2)CC1)n1cncn1` (centres undefined), “inactive”; in that of `Cn1nccc1NC(=O)CC(CC(=O)O)c1ccccc1` (centres undefined), “inactive”.

For the compound `CCOC(=O)CCCNC(=O)COC(=O)c1cc(Br)c(Br)s1`, the B-score result is “inactive”. The result for `O=C(Cc1ccccc1)NNC1CC(=O)N(c2ccc(Br)cc2)C1=O` (centres undefined) reads “inactive”; that for `OCCC1CN(Cc2ccc3nsnc3c2)CCN1C1CCCC1` (centres undefined), -8.81 (active); that for `CCOc1cc(C(=S)N2CCOCC2)ccc1OS(=O)(=O)c1ccc(Br)cc1`, “inactive”. The result for `Cc1ccc(C(=O)NCCN2CCOCC2)cc1C` reads “inactive”; that for `Cc1ccc(OCCCn2c(=O)oc3ccccc32)cc1`, “inactive”; that for `CN1CCC(OC(=O)COc2ccc(Cl)cc2Cl)CC1`, -7.11 (active). With `COc1cccc(/C=N/Nc2ncc(C(F)(F)F)cc2Cl)c1O`, the B-score result is “inactive”. Consider `Cn1c2ccccc2c2c(C(=O)N3CCN(c4ccc(F)cc4)CC3)cn(C3CCCC3)c(=O)c21`, for which the B-score was -7.18 (active).

Regarding `CC1(C)Cc2c(sc3nc4n(c(=N)c23)CCCCC4)CO1`, the B-score entry was “inactive”. In the case of `S=c1[nH]nc(-c2ccc(Cl)cc2)n1CC1CCCO1` (centres undefined) it was -8.73 (active); in that of `Cc1c(NS(=O)(=O)c2ccc(NC3CCCC3)c([N+](=O)[O-])c2)c(=O)n(-c2ccccc2)n1C`, “inactive”; in that of `CN(C)S(=O)(=O)N1CCC(Oc2cccc(C(=O)NCCCC3CCCC3)c2)CC1`, -7.71 (active).

Consider `COc1cccc(CNc2nc3nc4c(c(=O)n3[nH]2)CCC4)c1`, for which the B-score entry is “inactive”. In the case of `COc1cccc(N(CC(=O)NC2CCCC2)C(=O)CCCC(=O)Nc2ccccn2)c1` it was “inactive”; in that of `CCOC(=O)c1c(NC(=O)Cn2nc(C(F)(F)F)cc2C)sc2c1CCC2`, “inactive”; in that of `CCCCCCCCCCOC(=O)Cn1c(COc2cccc(OC)c2)[n+](C)c2ccccc21`, “inactive”. As to `CCOC(=O)c1c(NC(=S)NC)sc2c1CCCC2`, the B-score result was “inactive”.

Turning to `C=CCN(C(=O)Cn1ncc2c1-c1cc(C)ccc1OC2)c1ccccc1`, the B-score entry was “inactive”. The result for `CCc1ccc(C(=O)OCC(=O)NCC(F)(F)F)cc1` reads “inactive”. The result for `COc1ccc(CN(C)C(=O)c2cc(-c3ccc(C)cc3C)nc3ccccc23)c(OC)c1OC` reads -11.6 (active); that for `COc1ccccc1N1CCN(c2ncnc3sc(C)c(-c4ccccc4)c23)CC1`, “inactive”.

Consider `COc1cccc(C(=O)N/N=C(\C)c2cccc(NC(=O)c3ccc(F)cc3)c2)c1OC`, for which the B-score is -7.56 (active).

As for `C=CCn1c(=O)c(C(=O)NCc2ccc3c(c2)OCO3)c(O)c2ccccc21`, the B-score result is “inactive”. The result for `Cc1ccc(C)c(-c2nnc(NC(=O)CS(=O)(=O)c3ccccc3)o2)c1` reads “inactive”; that for `COc1ccc(/C=C(\C#N)c2c[nH]c3ccccc23)cc1`, -9.16 (active); that for `CN(/C(=N/S(=O)(=O)c1cccs1)c1ccccc1)c1ccc(O)cc1`, “inactive”. In the case of `CCOC(=O)c1c(NC(=O)C2CC=CCC2C(=O)O)sc(C)c1CC` (centres undefined) it was “inactive”; in that of `CCOc1ccc(CNC(=O)C2CCC(=O)N2C2CCCC2)cc1OC` (centres undefined), “inactive”. As for `Cc1cc(C)c(NC(=O)C[N+](C)(C)CC(O)COc2cccc3ccccc23)c(C)c1` (centres undefined), the B-score result is “inactive”. Consider `CCc1ccc(C(=O)NC(=S)Nc2ccccc2N2CCOCC2)cc1`, for which the B-score entry was “inactive”. The result for `CC(CCc1ccccc1)NC(=O)COC(=O)c1ccc(F)cc1` (centres undefined) reads “inactive”; that for `CCCOc1ccc(C2c3c(oc4cc(C)c(C)cc4c3=O)C(=O)N2CCCN2CCOCC2)cc1` (centres undefined), “inactive”; that for `CN(C)CCOc1ccc(Cl)cc1C(C)(C)C`, -7.65 (active). In the case of `CN(C)C(CNC(=O)c1ccc(S(=O)(=O)NCc2ccco2)cc1)c1ccccc1` (centres undefined) it was “inactive”; in that of `CC(C)c1ccc(OCC(O)Cn2cnc3ccccc32)cc1` (centres undefined), “inactive”.

The values above are taken from PubChem BioAssay AID463111 (Johns Hopkins Ion Channel Center, 2010).
